From ChEMBL document CHEMBL5058577, “EUbOPEN Chemogenomics Library 2 (Multiplex)” (2022)

Test system: Fibroblast
Test: Multiplex assay against human fibroblast
Format: toxicity, cell-based
How it was run: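 On a CQ1 microscope at 37°C and 5% CO2, live cells were imaged after compound addition. They had been stained at seeding with Hoechst33342, BioTracker Green Microtubule Cytoskeleton Dye, MitoTracker Red and Annexin V Alexa Fluor 680. CellPathfinder machine-learning gating assigned cells to Hoechst high-intensity objects or normal cells, normal cells to healthy, pyknosed or fragmented nuclei, and pyknosed cells to mitotic or apoptotic. Tubulin, mitochondrial-mass and membrane-permeability phenotypes are per cents of healthy-nucleus cells.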

[1] = 12 h, 1 µM, compound concentration 1 uM, replicate 1
[2] = 12 h, 1 µM, compound concentration 1 uM, replicate 2
[3] = 12 h, 10 µM, compound concentration 10 uM, replicate 1
[4] = 12 h, 10 µM, compound concentration 10 uM, replicate 2
[5] = 24 h, 1 µM, compound concentration 1 uM, replicate 1
[6] = 24 h, 1 µM, compound concentration 1 uM, replicate 2
[7] = 24 h, 10 µM, compound concentration 10 uM, replicate 1
[8] = 24 h, 10 µM, compound concentration 10 uM, replicate 2
[9] = 48 h, 1 µM, compound concentration 1 uM, replicate 1
[10] = 48 h, 1 µM, compound concentration 1 uM, replicate 2
[11] = 48 h, 10 µM, compound concentration 10 uM, replicate 1
[12] = 48 h, 10 µM, compound concentration 10 uM, replicate 2

Br.CS(=O)(=O)Nc1c(O)ccc2c1CCCC2C1=NCCN1 (configuration not stated)
Population Apoptotic (%) [1]: 17% | Population Fragmented Nuclei (%) [1]: 9% | Population Healthy Nuclei (%) [1]: 76% | Population Hoechst High Intensity Objects (%) [1]: 1% | Population Membrane Permeable-Phenotype (%) [1]: 0% | Population Mitochondria Different-Phenotype (%) [1]: 5% | Population Mitotic Cells (%) [1]: 82% | Population Normal (%) [1]: 98% | Population Pyknosed Nuclei (%) [1]: 14% | Population Tubulin-Different-Phenotype (%) [1]: 20% | Total Cell Count [1]: 167 | Population Apoptotic (%) [2]: 31% | Population Fragmented Nuclei (%) [2]: 32% | Population Healthy Nuclei (%) [2]: 47% | Population Hoechst High Intensity Objects (%) [2]: 8% | Population Membrane Permeable-Phenotype (%) [2]: 7% | Population Mitochondria Different-Phenotype (%) [2]: 8% | Population Mitotic Cells (%) [2]: 68% | Population Normal (%) [2]: 91% | Population Pyknosed Nuclei (%) [2]: 19% | Population Tubulin-Different-Phenotype (%) [2]: 38% | Total Cell Count [2]: 192 | Population Apoptotic (%) [3]: 38% | Population Fragmented Nuclei (%) [3]: 20% | Population Healthy Nuclei (%) [3]: 47% | Population Hoechst High Intensity Objects (%) [3]: 6% | Population Membrane Permeable-Phenotype (%) [3]: 1% | Population Mitochondria Different-Phenotype (%) [3]: 7% | Population Mitotic Cells (%) [3]: 61% | Population Normal (%) [3]: 93% | Population Pyknosed Nuclei (%) [3]: 31% | Population Tubulin-Different-Phenotype (%) [3]: 21% | Total Cell Count [3]: 148 | Population Apoptotic (%) [4]: 33% | Population Fragmented Nuclei (%) [4]: 38% | Population Healthy Nuclei (%) [4]: 45% | Population Hoechst High Intensity Objects (%) [4]: 0% | Population Membrane Permeable-Phenotype (%) [4]: 12% | Population Mitochondria Different-Phenotype (%) [4]: 5% | Population Mitotic Cells (%) [4]: 66% | Population Normal (%) [4]: 99% | Population Pyknosed Nuclei (%) [4]: 16% | Population Tubulin-Different-Phenotype (%) [4]: 43% | Total Cell Count [4]: 129 | Population Apoptotic (%) [5]: 56% | Population Fragmented Nuclei (%) [5]: 12% | Population Healthy Nuclei (%) [5]: 77% | Population Hoechst High Intensity Objects (%) [5]: 1% | Population Membrane Permeable-Phenotype (%) [5]: 0% | Population Mitochondria Different-Phenotype (%) [5]: 3% | Population Mitotic Cells (%) [5]: 43% | Population Normal (%) [5]: 98% | Population Pyknosed Nuclei (%) [5]: 10% | Population Tubulin-Different-Phenotype (%) [5]: 16% | Total Cell Count [5]: 159 | Population Apoptotic (%) [6]: 33% | Population Fragmented Nuclei (%) [6]: 25% | Population Healthy Nuclei (%) [6]: 60% | Population Hoechst High Intensity Objects (%) [6]: 7% | Population Membrane Permeable-Phenotype (%) [6]: 2% | Population Mitochondria Different-Phenotype (%) [6]: 7% | Population Mitotic Cells (%) [6]: 66% | Population Normal (%) [6]: 92% | Population Pyknosed Nuclei (%) [6]: 14% | Population Tubulin-Different-Phenotype (%) [6]: 41% | Total Cell Count [6]: 180 | Population Apoptotic (%) [7]: 48% | Population Fragmented Nuclei (%) [7]: 16% | Population Healthy Nuclei (%) [7]: 60% | Population Hoechst High Intensity Objects (%) [7]: 3% | Population Membrane Permeable-Phenotype (%) [7]: 0% | Population Mitochondria Different-Phenotype (%) [7]: 2% | Population Mitotic Cells (%) [7]: 51% | Population Normal (%) [7]: 96% | Population Pyknosed Nuclei (%) [7]: 23% | Population Tubulin-Different-Phenotype (%) [7]: 24% | Total Cell Count [7]: 148 | Population Apoptotic (%) [8]: 41% | Population Fragmented Nuclei (%) [8]: 41% | Population Healthy Nuclei (%) [8]: 44% | Population Hoechst High Intensity Objects (%) [8]: 0% | Population Membrane Permeable-Phenotype (%) [8]: 10% | Population Mitochondria Different-Phenotype (%) [8]: 10% | Population Mitotic Cells (%) [8]: 58% | Population Normal (%) [8]: 99% | Population Pyknosed Nuclei (%) [8]: 13% | Population Tubulin-Different-Phenotype (%) [8]: 41% | Total Cell Count [8]: 130 | Population Apoptotic (%) [9]: 57% | Population Fragmented Nuclei (%) [9]: 14% | Population Healthy Nuclei (%) [9]: 76% | Population Hoechst High Intensity Objects (%) [9]: 4% | Population Membrane Permeable-Phenotype (%) [9]: 4% | Population Mitochondria Different-Phenotype (%) [9]: 3% | Population Mitotic Cells (%) [9]: 42% | Population Normal (%) [9]: 95% | Population Pyknosed Nuclei (%) [9]: 8% | Population Tubulin-Different-Phenotype (%) [9]: 24% | Total Cell Count [9]: 167 | Population Apoptotic (%) [10]: 38% | Population Fragmented Nuclei (%) [10]: 26% | Population Healthy Nuclei (%) [10]: 61% | Population Hoechst High Intensity Objects (%) [10]: 5% | Population Membrane Permeable-Phenotype (%) [10]: 0% | Population Mitochondria Different-Phenotype (%) [10]: 9% | Population Mitotic Cells (%) [10]: 61% | Population Normal (%) [10]: 94% | Population Pyknosed Nuclei (%) [10]: 12% | Population Tubulin-Different-Phenotype (%) [10]: 41% | Total Cell Count [10]: 177 | Population Apoptotic (%) [11]: 61% | Population Fragmented Nuclei (%) [11]: 22% | Population Healthy Nuclei (%) [11]: 61% | Population Hoechst High Intensity Objects (%) [11]: 6% | Population Membrane Permeable-Phenotype (%) [11]: 1% | Population Mitochondria Different-Phenotype (%) [11]: 2% | Population Mitotic Cells (%) [11]: 38% | Population Normal (%) [11]: 93% | Population Pyknosed Nuclei (%) [11]: 15% | Population Tubulin-Different-Phenotype (%) [11]: 21% | Total Cell Count [11]: 145 | Population Apoptotic (%) [12]: 33% | Population Fragmented Nuclei (%) [12]: 48% | Population Healthy Nuclei (%) [12]: 44% | Population Hoechst High Intensity Objects (%) [12]: 1% | Population Membrane Permeable-Phenotype (%) [12]: 3% | Population Mitochondria Different-Phenotype (%) [12]: 9% | Population Mitotic Cells (%) [12]: 66% | Population Normal (%) [12]: 98% | Population Pyknosed Nuclei (%) [12]: 7% | Population Tubulin-Different-Phenotype (%) [12]: 45% | Total Cell Count [12]: 127
